Laboratory results reported in article PMC11246720 (Journal of the American Chemical Society, 2023).
Numbering of substitutions follows the chain as printed.

Columns and labels:
MAGE-A4 [1] = biological target: T1, MAGE-A4 (Homo sapiens, UniProt P43358); assay: TR-FRET between AF647-MTP-1 and MAGE-A4; format: binding
T1 sequence (P43358 1-317): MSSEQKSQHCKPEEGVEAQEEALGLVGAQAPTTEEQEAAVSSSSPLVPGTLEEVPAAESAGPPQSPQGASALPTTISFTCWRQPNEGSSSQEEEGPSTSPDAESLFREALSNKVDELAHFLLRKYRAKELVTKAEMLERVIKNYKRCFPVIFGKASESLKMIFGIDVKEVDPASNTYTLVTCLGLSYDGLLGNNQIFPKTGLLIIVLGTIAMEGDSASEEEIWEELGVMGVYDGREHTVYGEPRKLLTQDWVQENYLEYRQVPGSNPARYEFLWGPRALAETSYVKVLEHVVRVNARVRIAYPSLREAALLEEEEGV
In short: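 Time-dependent TR-FRET measured displacement of AF647-labelled MTP-1 peptide tracer from MAGE-A4 (and from MAGE-A4 C80A) by covalent peptides. IC50 values were calculated from the resulting TR-FRET curves.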

MAGE-A4 C80A [2] = biological target: T2, MAGE-A4 C80A (Homo sapiens, UniProt P43358, C80A); assay: MALDI-MS covalent modification of MAGE-A4 C80A mutant; format: binding
T2 sequence (P43358 1-317 C80A): T1 sequence (P43358 1-317) with C80A
In short: (§1)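 MAGE-A4 wild type or its C80A mutant was incubated with each peptide, and the intact protein was analysed by MALDI-MS for covalent adducts. L-Ala and D-Ala variants of each peptide, in which the dehydroalanines are replaced, were run in parallel.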

MAGE-A4 [3] = biological target: T1, MAGE-A4; assay: MALDI-MS covalent modification of MAGE-A4; format: binding
In short: as §1

MAGE-A4 C80A [4] = biological target: T2, MAGE-A4 C80A; assay: TR-FRET between AF647-MTP-1 and MAGE-A4 C80A; format: binding; conditions: TR-FRET vs AF647-MTP-1
MAGE-A4 [5] = biological target: T1, MAGE-A4; assay: Mass dilution TR-FRET assay for kinetic parameters; format: binding
RAD18-MAGE-A4 complex = biological target: T3, RAD18-MAGE-A4 complex (Homo sapiens, UniProt P43358); assay: Co-immunoprecipitation of the RAD18-MAGE-A4 complex in cell lysates; conditions: 10 μM peptides
T3 sequence (P43358 1-317): T1 sequence (P43358 1-317)
In short: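 Read-out is Western blotting of MAGE-A4 co-immunoprecipitated with RAD18 from cell lysates. Peptides were tested at 10 μM, alongside a peptide included as a negative control.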

With MCP1 the IC50 (MAGE-A4 [1]; after 1 hour) was 9 nM, the “change in potency over time” value (MAGE-A4 [1]; time-dependent TR-FRET) was “small yet significant increases in potency over time” and the “covalent modification of MAGE-A4 C80A mutant” value (MAGE-A4 C80A [2]) was “did not label”. The “covalent modification of MAGE-A4” value (MAGE-A4 [3]) was “modify MAGE-A4”, the “IC50 / activity in the presence of MAGE-A4 C80A” value (MAGE-A4 C80A [4]) was “fell in between those of their L- and D-Ala mutants” and the Ki (MAGE-A4 [5]) was 7.3 ± 1.1 nM. The “inactivation efficiency (kinact/KI)” value (MAGE-A4 [5]) was 8.17e+06 ± 867000 M⁻¹ s⁻¹, the kinact (MAGE-A4 [5]) was 3.4 ± 0.3 min⁻¹ and the “disruption of MAGE-A4 pulldown with RAD18” value (RAD18-MAGE-A4 complex) was “able to disrupt MAGE-A4 pulldown”.
